Test results taken from ChEMBL document CHEMBL1629439, “High-throughput identification of antibacterials against methicillin-resistant Staphylococcus aureus (MRSA) and the transglycosylase” (Bioorg Med Chem, 2010).
Values after ≈ are worked out from the molar mass of the structure shown. Active and inactive are the calls of the source. The rule behind the calls is not given here.

Columns and labels:
Staphylococcus aureus [1] = assay: Antimicrobial activity against oxacillin- and methicillin-resistant Staphylococcus aureus isolate Sa-OXA-R2 after 18 to 24 hrs by alamar blue assay; type: functional
Procedure, shortened: (§1)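 Broth microdilution per NCCLS standard, Mueller-Hinton broth, 8-point twofold dilutions; exponentially growing cells at 5 10^5 cells/ml with compound, 18–24 h at 37 C; 20% Alamar blue added, fluorescence read; MIC90 taken as lowest concentration preventing at least 90% growth.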

Bacillus subtilis = assay: Antimicrobial activity against Bacillus subtilis ATCC 23857 after 18 to 24 hrs by alamar blue assay; type: functional
Procedure, shortened: (§2)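 Broth microdilution per NCCLS in Mueller-Hinton broth, 8-point twofold dilutions, 384-well format. Exponential-phase cells at 5 × 10^5 cells/ml incubated with compound 18–24 h at 37 °C, then 20% Alamar blue added and fluorescence read. MIC90 taken as the lowest concentration preventing at least 90% bacterial growth.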

Escherichia coli [2] = assay: Antimicrobial activity against Escherichia coli ATCC […] after 18 to 24 hrs by alamar blue assay; type: functional; procedure, shortened: as §2
Pseudomonas aeruginosa = assay: Antimicrobial activity against Pseudomonas aeruginosa ATCC 25619 after 18 to 24 hrs by alamar blue assay; type: functional; procedure, shortened: as §2
Acinetobacter baumannii = assay: Antimicrobial activity against Acinetobacter baumannii ATCC 49139 after 18 to 24 hrs by alamar blue assay; type: functional; procedure, shortened: as §2
[3] = tested on: Stenotrophomonas maltophilia; assay: Antimicrobial activity against Stenotrophomonas maltophilia ATCC 13637 after 18 to 24 hrs by alamar blue assay; type: functional; procedure, shortened: as §2
Serratia marcescens = assay: Antimicrobial activity against Serratia marcescens ATCC 14756 after 18 to 24 hrs by alamar blue assay; type: functional; procedure, shortened: as §2
[4] = tested on: Mycolicibacterium smegmatis; assay: Antimicrobial activity against Mycobacterium smegmatis BCRC 11565 after 18 to 24 hrs by alamar blue assay; type: functional; procedure, shortened: as §2
[5] = Inhibition of transglycosylase assessed as inhibition of NBD- labelled lipid II polymerization
Procedure, shortened: (§3)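 100 µM NBD-labelled lipid II incubated 30 min with full-length PBP (EC, SA or Mtb) and 10 ng/µl N-acetylmuramidase in 50 mM Tris-HCl pH 8.0, 10 mM MgCl2, 0.1% Triton X-100, 10% DMSO, 15% MeOH. Supernatant run on anion-exchange HPLC with 20 mM–0.5 M ammonium acetate gradient. Inhibition calculated from substrate peak-area percentage. IC50 determined. S. aureus strains share one SA enzyme.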

Staphylococcus aureus [6] = assay: Antimicrobial activity against methicillin-resistant Staphylococcus aureus isolate NTUH4722 after 18 to 24 hrs by alamar blue assay; type: functional; procedure, shortened: as §1
[7] = Inhibition of transglycosylase in Escherichia coli ATCC […] assessed as inhibition of NBD- labelled lipid II polymerization; procedure, shortened: as §3
[8] = Inhibition of transglycosylase in Staphylococcus aureus ATCC 29213 assessed as inhibition of NBD- labelled lipid II polymerization; procedure, shortened: as §3
[9] = Inhibition of transglycosylase in Staphylococcus aureus ATCC 33592 assessed as inhibition of NBD- labelled lipid II polymerization; procedure, shortened: as §3
[10] = Inhibition of transglycosylase in Staphylococcus aureus isolate NTUH4722 assessed as inhibition of NBD- labelled lipid II polymerization; procedure, shortened: as §3
[11] = Inhibition of transglycosylase in Staphylococcus aureus isolate Sa-OXA-R2 assessed as inhibition of NBD- labelled lipid II polymerization; procedure, shortened: as §3
Staphylococcus aureus [12] = assay: Antimicrobial activity against methicillin-resistant Staphylococcus aureus ATCC 33592 after 18 to 24 hrs by alamar blue assay; type: functional; procedure, shortened: as §1
Escherichia coli [13] = assay: Displacement of fluorescein-labeled moenomycin from transglycosylase in Escherichia coli ATCC […] assessed as inhibition of lipid II polymerization at 100 uM after 30 mins by fluorescence anisotropy binding assay
Staphylococcus aureus [14] = assay: Antimicrobial activity against wild-type Staphylococcus aureus ATCC 29213 after 18 to 24 hrs by alamar blue assay; settings: for MIC90: Staphylococcus aureus, ATCC 29213
[15] = Displacement of fluorescein-labeled moenomycin from transglycosylase in Escherichia coli ATCC […] assessed as inhibition of lipid II polymerization after 30 mins by fluorescence anisotropy binding assay; design: species or system Staphylococcus aureus
Procedure, shortened: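 Full-length bifunctional PBP (TGase) at 10 µg/ml mixed with 100 nM fluorescent moenomycin in 10 mM Tris, 100 mM NaCl, pH 8.0, in 1536-well plates. 1 µl of 1 mM compound stock added. 10 µM moenomycin and 2.5% DMSO served as positive and negative controls. After 30 min, drop in fluorescence anisotropy read. Ki derived from Kd and IC50. Same SA enzyme serves all S. aureus strains.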

[16] = Displacement of fluorescein-labeled moenomycin from Mycobacterium tuberculosis transglycosylase assessed as inhibition of lipid II polymerization after 30 mins by fluorescence anisotropy binding assay
Procedure, shortened: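 Full-length bifunctional PBP (10 µg/ml) with 100 nM fluorescein-labelled moenomycin in 10 mM Tris, 100 mM NaCl, pH 8.0; compound added from 1 mM stocks; 30 min incubation, anisotropy decrease read; 10 µM moenomycin and 2.5% DMSO controls. For dose series, Ki derived from probe Kd and IC50.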

[17] = Inhibition of Mycobacterium tuberculosis transglycosylase assessed as inhibition of NBD- labelled lipid II polymerization
Procedure, shortened: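 Full-length PBP incubated 30 min with 100 µM NBD-labelled lipid II, 10 ng/µl N-acetylmuramidase in 50 mM Tris-HCl pH 8.0, 10 mM MgCl2, 0.1% Triton X-100, 10% DMSO, 15% MeOH; supernatant on anion-exchange HPLC, ammonium acetate gradient (20 mM–0.5 M); inhibition from substrate peak area percentage.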

Staphylococcus aureus [18] = assay: Antimicrobial activity against Staphylococcus aureus ATCC 29213 after 18 to 24 hrs by alamar blue assay
[19] = Pseudomonas aeruginosa, ATCC 25619, read-out: MIC
[20] = Acinetobacter baumannii, ATCC 49139, read-out: MIC
[21] = Stenotrophomonas maltophilia, ATCC 13637, read-out: MIC
[22] = Serratia marcescens, ATCC 14756, read-out: MIC
[23] = Mycolicibacterium smegmatis, BCRC 11565
[24] = Staphylococcus aureus, ATCC 33592

Cc1ccc(C(C)C)c(Oc2cc(Cl)ccc2NC(=O)c2cc(Br)cc(Br)c2O)c1
MIC90 (Staphylococcus aureus [1]): 0.45 µM (≈ 0.249 µg/mL) | MIC (Bacillus subtilis): < 0.03 µg/mL | MIC90 (Escherichia coli [2]; Escherichia coli): > 512 µM | MIC (Pseudomonas aeruginosa; [19]): 16 µg/mL (≈ 28.9 µM) | MIC (Acinetobacter baumannii; [20]): 16 µg/mL (≈ 28.9 µM) | MIC [3, 21]: 16 µg/mL (≈ 28.9 µM) | MIC (Serratia marcescens; [22]): 16 µg/mL (≈ 28.9 µM) | MIC90 [4, 23]: 3.6 µM (≈ 1.99 µg/mL) | IC90 [5]: < 25 µM | MIC90 (Staphylococcus aureus [6]): 1.8 µM (≈ 0.997 µg/mL) | IC50 [7]: 2.7 µM | IC50 [8]: 19.6 µM | IC50 [9]: 19.6 µM | IC50 [10]: 19.6 µM | IC50 [11]: 19.6 µM | MIC90 (Staphylococcus aureus [12]; [24]): 1.8 µM (≈ 0.997 µg/mL) | Activity (Escherichia coli [13]): inactive | MIC90 (Staphylococcus aureus [14]): 1.8 µM (≈ 0.997 µg/mL)

Cc1ccc(C(C)C)c(Oc2ccccc2NC(=O)c2cc(I)cc(I)c2O)c1
MIC90 (Staphylococcus aureus [1]): 13 µM (≈ 7.97 µg/mL) | MIC (Bacillus subtilis): < 0.03 µg/mL | MIC90 (Escherichia coli [2]; Escherichia coli): > 512 µM | MIC (Pseudomonas aeruginosa; [19]): 16 µg/mL (≈ 26.1 µM) | MIC (Acinetobacter baumannii; [20]): 16 µg/mL (≈ 26.1 µM) | MIC [3, 21]: 16 µg/mL (≈ 26.1 µM) | MIC (Serratia marcescens; [22]): 16 µg/mL (≈ 26.1 µM) | MIC90 [4, 23]: 13 µM (≈ 7.97 µg/mL) | IC90 [5]: < 25 µM | Ki [15]: 98 µM | MIC90 (Staphylococcus aureus [6]): 1.6 µM (≈ 0.981 µg/mL) | IC50 [7]: 7.2 µM | IC50 [8]: 27.8 µM | IC50 [9]: 27.8 µM | IC50 [10]: 27.8 µM | IC50 [11]: 27.8 µM | MIC90 (Staphylococcus aureus [12]; [24]): 3.3 µM (≈ 2.02 µg/mL) | MIC90 (Staphylococcus aureus [14]): 6.5 µM (≈ 3.99 µg/mL)

C=C(C/C=C(\C)CCC=C(C)C)CCC(C)(C)/C=C/CC/C(C)=C/CO[C@@H](COP(=O)(O)O[C@H]1O[C@H](C(N)=O)[C@@](C)(O)[C@H](OC(N)=O)[C@H]1O[C@@H]1O[C@H](CO[C@@H]2O[C@H](CO)[C@@H](O)[C@H](O)[C@H]2O)[C@@H](O[C@@H]2O[C@H](C)[C@@H](O[C@@H]3O[C@H](C(=O)NC4=C(O)CCC4=O)[C@H](O)[C@H](O)[C@H]3O)[C@H](O)[C@H]2NC(C)=O)[C@H](O)[C@H]1NC(C)=O)C(=O)O [MOENOMYCIN A]
MIC90 (Staphylococcus aureus [1]): 33 µM (≈ 52.2 µg/mL) | MIC90 (Escherichia coli [2]; Escherichia coli): 160 µM (≈ 253 µg/mL) | MIC90 [4, 23]: 2.5 µM (≈ 3.96 µg/mL) | Ki [15]: 1.1 µM | Ki [16]: 9.8 µM | MIC90 (Staphylococcus aureus [6]): 33 µM (≈ 52.2 µg/mL) | IC50 [7]: 0.028 µM | IC50 [8]: 0.034 µM | IC50 [9]: 0.034 µM | IC50 [10]: 0.034 µM | IC50 [11]: 0.034 µM | IC50 [17]: 0.05 µM | MIC90 (Staphylococcus aureus [12]; [24]): 11 µM (≈ 17.4 µg/mL) | MIC90 (Staphylococcus aureus [14]): 3 µM (≈ 4.75 µg/mL)

O=C(Nc1ccc(Cl)c(C(=O)c2ccc(Cl)cc2)c1)c1cc(Cl)ccc1O
MIC (Bacillus subtilis): < 0.03 µg/mL | MIC (Escherichia coli [2]): 8 µg/mL (≈ 19 µM) | MIC (Escherichia coli [2]; Escherichia coli, read-out: MIC): 8 µg/mL (≈ 19 µM) | MIC (Pseudomonas aeruginosa): 16 µg/mL (≈ 38 µM) | MIC (Pseudomonas aeruginosa; [19]): 16 µg/mL (≈ 38 µM) | MIC (Acinetobacter baumannii): 16 µg/mL (≈ 38 µM) | MIC (Acinetobacter baumannii; [20]): 16 µg/mL (≈ 38 µM) | MIC [3]: 16 µg/mL (≈ 38 µM) | MIC [3, 21]: 16 µg/mL (≈ 38 µM) | MIC (Serratia marcescens): 16 µg/mL (≈ 38 µM) | MIC (Serratia marcescens; [22]): 16 µg/mL (≈ 38 µM) | MIC [4]: 0.5 µg/mL (≈ 1.19 µM) | MIC ([4]; Mycolicibacterium smegmatis, BCRC 11565, read-out: MIC): 0.5 µg/mL (≈ 1.19 µM) | IC90 [5]: 100 µM | MIC (Staphylococcus aureus [12]): 4 µg/mL (≈ 9.51 µM) | MIC (Staphylococcus aureus [12]; Staphylococcus aureus, ATCC 33592, read-out: MIC): 4 µg/mL (≈ 9.51 µM) | MIC (Staphylococcus aureus [18]): 4 µg/mL (≈ 9.51 µM) | MIC (Staphylococcus aureus [14]): >4 µg/mL

CCc1ccc2oc(-c3cccc(NC(=O)c4ccc([N+](=O)[O-])o4)c3)nc2c1
MIC90 (Staphylococcus aureus [1]): 1 µM (≈ 0.377 µg/mL) | MIC (Bacillus subtilis): 0.06 µg/mL (≈ 0.159 µM) | MIC90 (Escherichia coli [2]; Escherichia coli): > 512 µM | MIC (Pseudomonas aeruginosa; [19]): 128 µg/mL (≈ 339 µM) | MIC (Acinetobacter baumannii; [20]): 12 µg/mL (≈ 31.8 µM) | MIC [3, 21]: 32 µg/mL (≈ 84.8 µM) | MIC (Serratia marcescens; [22]): 32 µg/mL (≈ 84.8 µM) | MIC90 [4, 23]: 0.5 µM (≈ 0.189 µg/mL) | Ki [15]: 98 µM | MIC90 (Staphylococcus aureus [6]): 1 µM (≈ 0.377 µg/mL) | IC50 [7]: 30.3 µM | MIC90 (Staphylococcus aureus [12]; [24]): 0.5 µM (≈ 0.189 µg/mL) | MIC90 (Staphylococcus aureus [14]): 1 µM (≈ 0.377 µg/mL)

O=C(c1ccc(Cl)cc1)c1ccc(Oc2ccc(Cl)cc2)c(NC(=O)c2cc(I)cc(I)c2O)c1
MIC90 (Staphylococcus aureus [1]): 11 µM (≈ 8.03 µg/mL) | MIC (Bacillus subtilis): < 0.03 µg/mL | MIC90 (Escherichia coli [2]; Escherichia coli): > 512 µM | MIC (Pseudomonas aeruginosa; [19]): 16 µg/mL (≈ 21.9 µM) | MIC (Acinetobacter baumannii; [20]): 16 µg/mL (≈ 21.9 µM) | MIC [3, 21]: 16 µg/mL (≈ 21.9 µM) | MIC (Serratia marcescens; [22]): 16 µg/mL (≈ 21.9 µM) | MIC90 [4, 23]: 44 µM (≈ 32.1 µg/mL) | IC90 [5]: < 25 µM | Ki [15]: 68 µM | MIC90 (Staphylococcus aureus [6]): 11 µM (≈ 8.03 µg/mL) | IC50 [7]: 2.1 µM | IC50 [8]: 9.3 µM | IC50 [9]: 9.3 µM | IC50 [10]: 9.3 µM | IC50 [11]: 9.3 µM | MIC90 (Staphylococcus aureus [12]; [24]): 5.5 µM (≈ 4.02 µg/mL) | MIC90 (Staphylococcus aureus [14]): 11 µM (≈ 8.03 µg/mL)
